Compound activity (PubChem BioAssay)
TAAR1 agonist = human TAAR1 agonists, primary screen, Fluo-8 calcium fluorescence, CHO RD-HGA16 cells; 360,000 compounds, 0.99% hits; AID 624467, 2012; vehicle wells 0%, saturating PEA agonist 100%; Trace amine-associated receptor 1 (Homo sapiens), Q96RJ0; activation, % at 3 µM;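 active = activation above the mean activation of all test compounds in the run plus 3 SD, cut at about 38% in these data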
Target sequence (Q96RJ0 whole entry, looked up): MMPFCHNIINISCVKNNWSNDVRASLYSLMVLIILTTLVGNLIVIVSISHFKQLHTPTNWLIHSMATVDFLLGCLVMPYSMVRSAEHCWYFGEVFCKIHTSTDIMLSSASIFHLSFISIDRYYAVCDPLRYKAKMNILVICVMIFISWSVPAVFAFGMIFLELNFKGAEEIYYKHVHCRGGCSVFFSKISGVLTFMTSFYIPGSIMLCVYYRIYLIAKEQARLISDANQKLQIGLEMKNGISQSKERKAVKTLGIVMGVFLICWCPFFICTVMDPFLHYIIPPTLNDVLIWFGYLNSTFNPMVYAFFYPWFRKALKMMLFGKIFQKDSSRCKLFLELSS
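Test system: RD-HGA16 (CHO) cells co-expressing Gα16 and hTAAR1 / Benchmarks: DMSO vehicle as 0%, PEA at EC100 as 100% / Repeats: no replicates (n 1) / Measure: % activation from peak over basal fluorescence ratio, DMSO-to-PEA scaled / Timing: 17-24 h plating, Fluo-8 75 min 37 °C, 30 min RT / Technique: kinetic Fluo-8 calcium fluorescence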
MPTP inh = mitochondrial permeability transition pore inhibitors, primary screen, biochemical, isolated mouse mitochondria, absorbance; inhibition, % at 10 µM; 360,000 compounds, 1.4% hits; Ca2+ swelling absorbance, 30 min;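 active = inhibition of 50% or more, scaled per plate between neutral and stimulator controls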
TAAR1 antagonist = human TAAR1 antagonists, primary screen, Fluo-8 calcium fluorescence, CHO RD-HGA16 cells. Trace amine-associated receptor 1 (Homo sapiens), Q96RJ0. antagonist. inhibition, % at 3 µM. 360,000 compounds, 1.5% hits. AID 624466, 2012;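 active = inhibition above a per-plate cutoff, the mean inhibition of test compounds on that plate plus 3 SD, cut at about 49% in these data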
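Test system: RD-HGA16 CHO cells with stable hTAAR1 and Gα16 / Probe or stimulus: EC80 β-phenethylamine stimulus / Times: seeding 17-24 h prior, 75-min 37 °C, 30-min RT dye loading / Detection: Fluo-8 calcium-sensitive fluorescence / Read-out basis: % inhibition scaled between DMSO and EC80 PEA controls / Repeats: singlicate, one well per test compound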
DAGLB inhibitor = DAGLB lipase inhibitors, primary screen, biochemical, fluorescence, HTS. inhibition, % at 5.17 µM. HEK293T DAGLB membrane lysate, EnzChek fluorogenic substrate. 340,000 compounds, 0.059% hits. AID 504411, 2011. Diacylglycerol lipase-beta (Homo sapiens), Q8NCG7; in the data active = inhibition above about 34%
GPR7 antagonist = GPR7 receptor antagonists, primary screen, cell-based, fluorescence, single concentration | inhibition, % at 4.4 µM | 290,000 compounds, 1.1% hits | Neuropeptides B/W receptor type 1 (Homo sapiens), P48145 | GPR7-expressing cells, fluorescence antagonist assay | AID 1861, 2009; in the data active = inhibition above about 16%, passing the limit was not always enough;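 note: cells stimulated with the agonist NPW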
Target sequence (P48145 whole entry, looked up): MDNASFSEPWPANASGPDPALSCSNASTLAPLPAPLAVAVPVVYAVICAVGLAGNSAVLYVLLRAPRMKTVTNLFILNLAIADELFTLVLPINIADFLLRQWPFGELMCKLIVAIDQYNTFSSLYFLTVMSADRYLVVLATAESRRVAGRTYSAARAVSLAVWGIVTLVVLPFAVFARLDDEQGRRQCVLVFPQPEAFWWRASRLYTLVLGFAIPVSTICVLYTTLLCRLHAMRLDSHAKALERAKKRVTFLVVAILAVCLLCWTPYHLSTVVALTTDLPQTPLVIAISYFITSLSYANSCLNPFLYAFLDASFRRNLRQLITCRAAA
GPR7 antag conf = GPR7 receptor antagonists, confirmation, cell-based, fluorescence, single concentration | shares compounds with GPR7 antagonist | GPR7-expressing cells, calcium fluorescence antagonist mode | inhibition, % at 4.4 µM | 2,400 compounds, 52% hits; in the data active = inhibition above about 24%;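 note: stimulated with the GPR7 agonist NPW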
MCHR1 antag = MCHR1 antagonists in cells, counter-screen for GPR7 antagonist project, cell-based, fluorescence, human; shares compounds with GPR7 antagonist; MCHR1-expressing cells, fluorescence antagonist assay; inhibition, % at 4.4 µM; 2,400 compounds, 62% hits; AID 2148, 2009; in the data active = inhibition above about 22%
Each line names hits and unclear results; the compound was inactive in the other large screens (follow-up assays come after a bar, where shown). A selection: hits, their analogues and other compounds. The true share with any hit is near 4%.

CN(C)S(=O)(=O)c1ccc(N2CCCC2)c(C(=O)NNC(=O)c2ccccc2)c1	none (no result: GPR7 antagonist)
Cn1cccc1/C=C1\SC(=Nc2ccccc2)NC1=O	none
CCCSc1ccc2nc(NC(=O)OC)[nH]c2c1	GPR7 antagonist 29.2 | GPR7 antag conf 39.5 | MCHR1 antag 27.8
O=C(CSc1nnc(COc2ccccc2)n1Cc1ccco1)Nc1ccc2c(c1)OCCO2	GPR7 antagonist 29 | GPR7 antag conf 31 | MCHR1 antag 33
CN(C)CCCNc1cc(C(C)(C)C)nc2c(-c3ccccc3)cnn12	GPR7 antagonist 67 | GPR7 antag conf 66 | MCHR1 antag 67
CN(C)CCN1CCN(C2CN(Cc3cn(Cc4ccc(F)cc4)nn3)S(=O)(=O)C2)CC1 (stereo unspecified)	none (no result: DAGLB inhibitor, GPR7 antagonist)
c1ccc2c(C[C@@H]3CNCCN3CCC34CC5CC(CC(C5)C3)C4)cccc2c1	none (no result: GPR7 antagonist)
CC(=O)Oc1ccc2c(c1)Oc1cc(OC(C)=O)ccc1C21OC(=O)c2ccccc21	GPR7 antagonist 105 (no result: TAAR1 agonist, TAAR1 antagonist) | GPR7 antag conf 103 | MCHR1 antag 109
CC(CC(=O)Nc1ccc(C(N)=O)cc1)c1ccccc1 (stereo unspecified)	none
COC(=O)C1(C(=O)OC)C/C=C\CCN(S(=O)(=O)c2ccccc2[N+](=O)[O-])CC1	none (no result: DAGLB inhibitor, GPR7 antagonist)
CC(C)(C)N(NC(=O)c1ccccc1)C(=O)c1cccc(C(=O)N(NC(=O)c2ccccc2)C(C)(C)C)c1	GPR7 antagonist 42 | GPR7 antag conf 31 | MCHR1 antag 23
Cc1ccc(S(=O)(=O)Cc2ccc(C(=O)N3CCN(c4cc(C)ccc4C)CC3)o2)cc1	none
Clc1cccc(CN2CCN(c3nc4nonc4nc3NC3CC3)CC2)c1	GPR7 antagonist 27.2 | GPR7 antag conf inactive | MCHR1 antag inactive
CCN(Cc1ccccc1)Cc1nnnn1Cc1ccccc1	GPR7 antagonist 26 | GPR7 antag conf inactive | MCHR1 antag inactive
C[C@@H](c1ccccc1)N1C[C@H]2CCCN2c2cc(Br)ccc2S1(=O)=O	none (no result: GPR7 antagonist)
O=C(CSC1=NCCS1)NC(NC(=O)CSC1=NCCS1)c1ccccc1	GPR7 antagonist 29 | GPR7 antag conf inactive | MCHR1 antag inactive
COc1ccc2[nH]c(=O)cc(C(=O)O)c2c1	none
COC(=O)C1=C(C)N(Cc2ccccc2C(F)(F)F)C(=NCc2ccc3c(c2)OCO3)NC1CCc1ccccc1 (stereo unspecified)	none (no result: MPTP inh, DAGLB inhibitor, GPR7 antagonist)
NCCSc1c(-c2ccccc2)[nH]c2ccccc12	GPR7 antagonist 21 | GPR7 antag conf inactive | MCHR1 antag 23
CCC1(C)N([O-])C(C)=C(c2ccccc2)[N+]1=O (stereo unspecified)	GPR7 antagonist 28 | GPR7 antag conf inactive | MCHR1 antag inactive
COc1cc2c(cc1OC)C(C)N(C(=O)c1ccc(Cl)c(S(=O)(=O)N3CCCCC3)c1)CC2 (stereo unspecified)	none
COC(=O)C1=C(C)N(Cc2ccc(F)cc2)C(=S)NC1c1ccccc1 (stereo unspecified)	none (no result: MPTP inh, DAGLB inhibitor, GPR7 antagonist)
CC(=O)Nc1cccc(OCc2c(F)cccc2Cl)c1	none
COc1ccc(Cl)cc1N(C(=O)c1ccco1)C(C(=O)NC1CCCC1)c1ccco1 (stereo unspecified)	GPR7 antagonist 29 | GPR7 antag conf 28 | MCHR1 antag 22
Cc1nn(-c2ccc(F)cc2)c(Cl)c1C(=O)N(C)CC(=O)Nc1cccc(F)c1	none (no result: GPR7 antagonist)
c1ccc(N2CCN(c3nnnn3-c3ccccc3)CC2)cc1	GPR7 antagonist 26.3 | GPR7 antag conf inactive | MCHR1 antag inactive
COc1cc(OC)cc(C(=O)NC(C(=O)NCc2ccccn2)C(C)C)c1 (stereo unspecified)	none (no result: GPR7 antagonist)
O=C(NN=C1CCCC1)c1[nH]c2ccc(Br)cc2c1-c1ccccc1	none (no result: MPTP inh, DAGLB inhibitor)
COc1ccc(-c2cnc(SCC(=O)Nc3ccc4c(c3)OCO4)n2Cc2ccco2)cc1	TAAR1 antagonist 51, GPR7 antagonist 22 | GPR7 antag conf 42 | MCHR1 antag 68
CCCCn1c(N)c(N(CCOC)C(=O)CCNC(=O)c2ccccc2Cl)c(=O)[nH]c1=O	GPR7 antagonist 26 | GPR7 antag conf inactive | MCHR1 antag inactive
COc1ccc(CN(C)C(=O)c2[nH]c(C)c(C(C)=O)c2C)c(OC)c1OC	GPR7 antagonist 21 | GPR7 antag conf inactive | MCHR1 antag inactive
COc1cccc(-n2ccnc2SCC(=O)Nc2ccccc2F)c1	GPR7 antagonist 21 | GPR7 antag conf inactive | MCHR1 antag inactive
CCN(CC(=O)Nc1cccc(S(=O)(=O)N(C)c2ccccc2)c1)Cc1ccccc1	none (no result: GPR7 antagonist)
CC1(C(=O)NS(=O)(=O)c2cccc(Cl)c2)CCN1C(=O)C1(c2ccccc2)CC1 (stereo unspecified)	none (no result: DAGLB inhibitor, GPR7 antagonist)
O=C(N[C@H](C(=O)N1CCC[C@H]1C(=O)NC1CCCC1)C1CCCCC1)c1nccs1	none (no result: MPTP inh, DAGLB inhibitor, GPR7 antagonist)
Cc1ccc2[nH]c3c(c2c1)CCc1cn[nH]c1-3	GPR7 antagonist 23 | GPR7 antag conf inactive | MCHR1 antag 24
COc1cccc(-n2ccnc2SCC(=O)Nc2cc(OC)ccc2OC)c1	GPR7 antagonist 38 | GPR7 antag conf inactive | MCHR1 antag 38
COC(=O)[C@]12C[C@H](CC(=O)NCC3CCCCC3)C(=O)N(Cc3ccc4c(c3)OCO4)C1=C[C@H](COCc1ccccc1)O[C@@H]2C	none (no result: MPTP inh, DAGLB inhibitor, GPR7 antagonist)
CN(Cc1ccccn1)C(=O)CC1C(=O)NCCN1Cc1cccc(Oc2ccccc2)c1 (stereo unspecified)	GPR7 antagonist 26 | GPR7 antag conf inactive | MCHR1 antag inactive
COC(=O)[C@]12C[C@H](CC(=O)NCC34CC5CC(CC(C5)C3)C4)C(=O)N(Cc3ccc4c(c3)OCO4)C1=C[C@H](COCc1ccccc1)O[C@@H]2C	none (no result: MPTP inh, DAGLB inhibitor, GPR7 antagonist)
CCOc1ccc(C=NNC(=O)c2cccc3ccccc23)cc1OCC	none (no result: GPR7 antagonist)
Cc1cccc(C)c1NC(=O)NNC(=O)c1cc(C(C)(C)C)nn1Cc1ccccc1	none
CCOC(=O)c1cc2ccccc2n1C1CCN(C)CC1	none (no result: DAGLB inhibitor, GPR7 antagonist)
CCNC(=O)C1(C)CCN(C(=O)c2ccc(OC)c(OC)c2)C1 (stereo unspecified)	none (no result: DAGLB inhibitor, GPR7 antagonist)
